MsrA act: bovine methionine sulfoxide reductase A activation; purified bovine MsrA, absorbance read-out; AID 602163; activation, % at 10.6 µM; 360,000 tested, 0.3% active; in the data active = activation above about 7.5%
MsrA inhibitor: inhibitors of bovine MsrA | purified bovine MsrA, absorbance read-out | inhibition, % at 15.5 µM | 360,000 tested, 0.75% active
procasp3 activ: activates human procaspase-3; recombinant procaspase-3 D3A, Ac-DEVD-pNA absorbance 405 nm; activation, % at 8.5 µM; 330,000 tested, 0.11% active; AID 463141;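 active = activation above the mean of all tested compounds plus 3 SD, cut at about 21% in these data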
Target sequence (P42574 whole entry D9A/D28A/D175A): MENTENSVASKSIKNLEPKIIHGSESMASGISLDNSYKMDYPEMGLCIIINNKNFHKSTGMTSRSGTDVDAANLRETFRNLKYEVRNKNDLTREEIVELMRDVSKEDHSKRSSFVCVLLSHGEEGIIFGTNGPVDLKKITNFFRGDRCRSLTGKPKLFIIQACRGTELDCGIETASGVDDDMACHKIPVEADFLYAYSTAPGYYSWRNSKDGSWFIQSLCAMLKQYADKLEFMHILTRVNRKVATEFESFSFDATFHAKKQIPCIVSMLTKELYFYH
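Assay system – Procaspase-3 D3A mutant, all three cleavage aspartates alanine · Controls – DMSO-only low control, 5 µM PC-3 D3A high control · Schedule – 1 h compound preincubation, 2 h substrate hydrolysis at 25 °C · Signal – 405 nm absorbance of p-nitroaniline, reads at 0 and 120 min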
proCasp7 act: counter-screen for procaspase-3 activators: activators of human procaspase-7; P55210; recombinant procaspase-7, Ac-DEVD-pNA absorbance 405 nm; D23A/D198A/D206A triple mutant, cannot self-cleave; scale: DMSO 0, 5 µM enzyme 100; activation, % at 8.5 µM; 330,000 tested, 0.093% active; AID 463210;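 active = percent activation above the screen-wide mean plus 3 SD, cut at about 25% in these data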
Target sequence (P55210 whole entry D23A/D198A/D206A): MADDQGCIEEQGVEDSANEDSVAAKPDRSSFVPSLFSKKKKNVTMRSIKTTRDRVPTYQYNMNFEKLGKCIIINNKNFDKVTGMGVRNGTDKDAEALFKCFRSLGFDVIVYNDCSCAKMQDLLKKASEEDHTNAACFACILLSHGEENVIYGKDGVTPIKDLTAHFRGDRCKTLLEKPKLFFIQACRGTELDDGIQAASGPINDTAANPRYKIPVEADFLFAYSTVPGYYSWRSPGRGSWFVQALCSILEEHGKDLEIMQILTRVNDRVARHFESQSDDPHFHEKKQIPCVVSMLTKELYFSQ
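Assay system: Uncleavable procaspase-7 mutant enzyme | Input: 2 µM procaspase-7 mutant as dispensed | Timing: 1 h compound preincubation, 2 h substrate cleavage, 25 °C | Repeats: One well per compound | Control set: DMSO wells as 0%, DMSO with 5 µM added PC-7 as 100% | Technique: Epi-absorbance of released pNA at 405 nm, two timepoints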
MsrA inh confirm: confirmation of bovine MsrA inhibitors | shares compounds with MsrA inhibitor | purified bovine MsrA, absorbance read-out | inhibition, % at 15.5 µM | 2,300 tested, 41% active;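 note: coupled to thioredoxin reductase with NADPH and selenocystamine and DMSO as substrate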
Hits are given with their value; n = inactive; x = no result given. An excerpt weighted towards active compounds, which were near 1.2% of everything screened. Cut-off read from the data, not from the text of the source, unless noted: active = inhibition above about 4.5%; inactive = the rest.

SMILES | MsrA act | MsrA inhibitor | procasp3 activ | proCasp7 act | MsrA inh confirm
CC1=C(C(=O)c2ccccc2)C(c2ccc(O)cc2)NC(=S)N1 (stereo not given) | n | 5.4 | n | n | n
COc1cccc(/C=N/n2c(C3CCCCC3)n[nH]c2=S)c1 | n | 8.2 | n | n | 6.5
CCCCCCCCN1C(=O)N(Cc2ccc(OC)cc2)S(=O)(=O)c2ccc(F)cc21 | x | n | x | x | x
O=S(=O)(Nc1ccc2cn[nH]c2c1)c1cc(Br)ccc1Br | n | 6.2 | n | n | n
COc1cccc(/C=N/n2c(CO)nc3ccccc32)c1OC | n | 10.3 | n | n | 13.0
Cc1cc(/C=C(/C#N)c2cccc(F)c2)c(C)n1-c1cccnc1 | n | 25.9 | n | n | 27.2
O=C(CCc1nc2ccccc2[nH]1)N1CCN(C(=O)c2ccco2)CC1 | n | n | n | n | x
CCOC(=O)N[C@H](C(=O)N1CCC[C@H]1C(=O)NC1CCCC1)C1CCCCC1 | x | n | x | x | x
Cc1ccsc1C(=O)Nc1ccc(O)c(-c2nc3ccccc3s2)c1 | n | n | n | n | x
COc1cc(/C=N/NC(=O)c2ccc(NS(=O)(=O)c3cccs3)cc2)cc(OC)c1O | n | 6.5 | n | n | 6.4
CC1(C)CC(=O)c2sc(NC(=O)CN3C(=O)CCC3=O)nc2C1 | n | 5.0 | n | n | n
Cc1ccccc1S(=O)(=O)N(C)C[C@@H]1OCc2cn(nn2)CCCC(=O)N([C@@H](C)CO)C[C@H]1C | x | n | x | x | x
C/C(=N\NC(=O)c1cccnc1)c1cc2ccccc2o1 | n | 6.7 | n | n | 6.0
CCC(C)C(=O)Nc1nc2c(s1)C(=O)CC(C)(C)C2 (stereo not given) | n | n | n | n | x
COCCN1Cc2cc(C(=O)OC)c3c(c2C1=O)c1cc(F)ccc1n3C(=O)c1ccccc1 | x | n | x | x | x
COC(=O)c1ccc(/C=N/NC(=O)c2ccccc2Cl)cc1 | n | n | n | n | x
CC1(C)CC(=O)c2sc(NS(=O)(=O)c3ccc([N+](=O)[O-])cc3)nc2C1 | n | 6.3 | n | n | n
CN(C)CCNc1c(N)c(=O)oc2ccccc12 | n | n | n | n | x
Cc1ccc(-n2ccc(=O)c(C(=O)Nc3ccc(S(=O)(=O)Nc4onc(C)c4C)cc3)n2)cc1 | n | 4.8 | n | n | n
CC1(C)OC(=O)C(=NNc2ccc(C(=O)O)cc2)C(=O)O1 | n | 4.8 | n | n | n
Cc1nc2cc[nH]n2c(=O)c1CCc1ccccc1 | x | n | x | x | x
COCCCNc1nc2ccccc2nc1NS(=O)(=O)c1cccs1 | n | 5.2 | n | n | n
COC(=O)C(C(C)=O)C1=C/C(=N\S(=O)(=O)c2ccc(C)cc2)c2ccccc2C1=O (stereo not given) | n | x | n | n | x
Fc1cccc(/C=N/n2c(C3CCCCC3)n[nH]c2=S)c1 | n | n | n | n | x
CCCCOc1ccc(/C(O)=C2/C(=O)C(=O)N(CCN(C)C)C2c2ccc(O)c(OC)c2)cc1 (stereo not given) | n | 8.1 | n | n | n
SMILES | MsrA act | MsrA inhibitor | procasp3 activ | proCasp7 act | MsrA inh confirm
CCOc1cc(/C=C(/C#N)c2ccc(F)cc2)ccc1OCc1ccc(C(=O)O)o1 | n | 6.7 | n | n | n
COC(=O)c1cc2c(c3c4cc(F)ccc4n(S(=O)(=O)c4ccccc4)c13)C(=O)N(C)C2 | x | n | x | x | x
CCC(C(=O)O)n1cnc2scc(-c3ccc(C)c(C)c3)c2c1=O (stereo not given) | n | n | n | n | x
O=C(CSc1ccc(-c2nc3ccccc3[nH]2)cn1)N1CCN(C(=O)c2ccco2)CC1 | n | 5.1 | n | n | n
COC(=O)c1[nH]c2cc(OC)c(OC)cc2c1NC(=O)Oc1ccccc1 | n | 5.0 | n | n | n
Cc1cc(C)nc(NC2=NCC(=O)N2c2ccc3c(c2)OCCO3)n1 | n | 8.6 | n | n | 6.1
CC(/C=C/c1ccccc1)=N\NC(N)=S | n | 6.0 | n | n | n
CCn1ncc([N+](=O)[O-])c1C(=O)Nc1nc2cccc(C)c2s1 | n | n | n | n | x
Cc1cc(NS(=O)(=O)c2ccc(NC(=O)/C=C/c3ccco3)cc2)nc(C)n1 | n | 6.7 | n | n | 4.8
Cc1ccc(OCCNC(=O)[C@@H](Cc2ccccc2)NC(=O)[C@H]2O[C@@H](n3ccc(=O)[nH]c3=O)[C@H](O)[C@@H]2O)cc1C | x | n | x | x | x
O=C(COc1ccccc1[N+](=O)[O-])N(Cc1ccccc1)c1ccccn1 | n | 7.3 | n | n | n
CC(=O)Nc1ccc(NC(=O)CCC(=O)OCC(=O)c2cccc([N+](=O)[O-])c2)cc1 | n | n | n | n | x
CCc1cc2c(nc1CC)CCCN2S(=O)(=O)c1ccc(C(F)(F)F)cc1 | x | n | x | x | x
O=C(Nc1nc2ccccc2n1Cc1ccc(Cl)cc1)c1ccco1 | n | n | n | n | x
CC(=O)Nc1ccc(NC2=C/C(=N/S(=O)(=O)c3cccs3)c3ccccc3C2=O)cc1 | n | 47.0 | n | n | 44.1
O=C(N/N=C\c1ccc(O)c([N+](=O)[O-])c1)c1ccccc1-n1cccc1 | n | 6.6 | n | n | n
Cc1cc2c(=Cc3ccc(N(C)C)cc3)c3ccccc3n2[n+]1C | n | n | x | x | x
Cc1ccc(C2CC(c3ccccc3)=NN2c2ccc(S(N)(=O)=O)cc2)cc1 (stereo not given) | n | n | x | x | x
C=CCc1cc(/C=C2/NC(=O)NC2=O)cc(OCC)c1O | n | 4.8 | n | n | n
O=C(NCCc1ccccc1)c1coc(=O)c(Br)c1 | n | 5.6 | x | x | 6.5
O=C(O)CC1S/C(=N/N=C/c2ccc(-c3ccc(Cl)cc3[N+](=O)[O-])o2)NC1=O (stereo not given) | n | 4.9 | n | n | 5.8
Cc1ccc(NC2=C/C(=N/S(=O)(=O)c3cccs3)c3ccccc3C2=O)cc1C | n | n | n | n | x
CN(C)C(=O)C[C@H]1C[C@@H]2c3cc(NC(=O)NC4CCCC4)ccc3O[C@@H]2[C@@H](CO)O1 | x | n | x | x | x
CCOc1ccc(N2CC(C(=O)NCCN3C(=O)S/C(=C/c4cccnc4)C3=O)CC2=O)cc1 (stereo not given) | n | 5.0 | x | x | n
OCCC(N1CCOCC1)C(O)(c1ccccc1)c1ccccc1 (stereo not given) | x | n | x | x | x
SMILES | MsrA act | MsrA inhibitor | procasp3 activ | proCasp7 act | MsrA inh confirm
O=C(N/N=C/c1ccc([N+](=O)[O-])cc1)c1ccc(NS(=O)(=O)c2cccs2)cc1 | n | 5.4 | n | n | 6.3
CCOC(=O)c1cc2c(=Cc3ccc(N(C)C)cc3)c3ccccc3n2[n+]1C | n | 5.0 | x | x | n
Cc1[nH]c2ccccc2c1CC(=O)Nc1ccc(Oc2cccnc2)cc1 | x | n | x | x | x
COc1ccc(Cn2c(N)c(C#N)c3nc4ccccc4nc32)cc1 | n | n | n | n | x
CCOC1=C2[C@H](c3ccccc3)N(S(=O)(=O)c3ccc(C)cc3)[C@H](C(C)C)[C@H]2C(C#N)(C#N)C(C#N)(C#N)C1 | x | n | x | x | x
CCCn1cnc2scc(-c3ccc(C)c(C)c3)c2c1=O | n | 8.6 | n | n | 6.5
C/C(=N\Nc1ccc(C(F)(F)F)cc1[N+](=O)[O-])C1CC1 | n | 9.2 | n | n | 8.8
C/C(=N\NC(=O)c1ccc(NS(=O)(=O)c2cccs2)cc1)c1ccc(O)cc1O | n | 5.5 | n | n | 4.7
NS(=O)(=O)c1cccc(NC(=O)/C=C/c2cccs2)c1 | n | 5.1 | n | n | n

Screening results (PubChem BioAssay)
